Laboratory results reported in ChEMBL document CHEMBL1269007, “Synthesis and biological evaluation of Apogossypolone derivatives as pan-active inhibitors of antiapoptotic B-cell lymphoma/leukemia-2 (Bcl-2) family proteins” (J Med Chem, 2010).
Activity calls are given as the source filed them. The calls are words filed in the database; no cut-off is given here.

Legend:
Bcl-2-related protein A1 = target: T1, Bcl-2-related protein A1 (Homo sapiens, UniProt Q16548); experiment: Displacement of F-BakBH3 from Bfl-1 after 30 mins by fluorescence polarization assay
T1 sequence (Q16548 whole entry): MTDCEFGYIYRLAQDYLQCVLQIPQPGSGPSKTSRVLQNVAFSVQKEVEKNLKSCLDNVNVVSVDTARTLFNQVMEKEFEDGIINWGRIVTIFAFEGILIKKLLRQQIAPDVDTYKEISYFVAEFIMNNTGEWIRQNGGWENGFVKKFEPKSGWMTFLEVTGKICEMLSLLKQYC

Bcl-2-like protein 1 [1] = target: T2, Bcl-2-like protein 1 (Homo sapiens, UniProt Q07817); experiment: Displacement of F-BakBH3 from Bcl-xL after 30 mins by fluorescence polarization assay
T2 sequence (Q07817 whole entry): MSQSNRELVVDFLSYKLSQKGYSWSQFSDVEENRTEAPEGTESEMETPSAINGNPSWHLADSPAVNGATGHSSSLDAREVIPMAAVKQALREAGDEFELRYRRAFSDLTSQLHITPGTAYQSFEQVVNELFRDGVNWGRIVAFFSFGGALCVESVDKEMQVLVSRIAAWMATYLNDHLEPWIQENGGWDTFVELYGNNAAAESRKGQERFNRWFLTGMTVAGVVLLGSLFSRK
In short: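 GST-Bcl-XL ΔTM (100 nM) preincubated with varying compound concentrations in PBS pH 7.4 for 10 min at room temperature. FITC-labelled Bak BH3 peptide (2.5 μL of 100 nM stock) then added. Polarization read at 480/535 nm after 30 min at room temperature. Wild-type and mutant Bak BH3 peptides served as plate controls. IC50 from sigmoidal dose-response fit; mean of three independent experiments ± SE.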

[2] = Cytotoxicity against human H1299 cells expressing high level of Mcl-1 after 72 hrs by ATP-LITE assay; type: functional, cell-based; settings: NCI-H1299, 72 h
In short: (§1)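 Cells seeded in […] or RPMI1640 with 5 mM L-glutamine, 5% FBS, penicillin/streptomycin; H460 and H1299 at 2000, PC3 at 3000 cells/well. Compounds in 0.1% DMSO final added 24 h after seeding into fresh 5% serum medium; viability by ATP-LITE luminescence after 72 h, normalised to DMSO-treated cells.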

[3] = target: Induced myeloid leukemia cell differentiation protein Mcl-1 (Homo sapiens, UniProt Q07820); experiment: Displacement of FITC-Bim BH3 peptide from Mcl-1 after 10 mins by fluorescence polarization assay
Chain of Induced myeloid leukemia cell differentiation protein Mcl-1 (Q07820 whole entry): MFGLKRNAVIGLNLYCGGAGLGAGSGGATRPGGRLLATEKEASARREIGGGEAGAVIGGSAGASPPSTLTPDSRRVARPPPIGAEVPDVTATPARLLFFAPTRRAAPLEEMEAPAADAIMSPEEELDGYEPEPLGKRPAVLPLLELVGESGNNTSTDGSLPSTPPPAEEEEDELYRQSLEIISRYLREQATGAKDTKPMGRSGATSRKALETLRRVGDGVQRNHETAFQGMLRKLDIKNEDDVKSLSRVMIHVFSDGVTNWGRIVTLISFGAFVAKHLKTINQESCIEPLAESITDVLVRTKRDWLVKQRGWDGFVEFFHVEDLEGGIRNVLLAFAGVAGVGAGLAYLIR

[4] = target: Apoptosis regulator Bcl-2 (Homo sapiens, UniProt P10415); experiment: Displacement of FITC-Bim BH3 peptide from Bcl-2 after 10 mins by fluorescence polarization assay
Chain of Apoptosis regulator Bcl-2 (P10415 whole entry): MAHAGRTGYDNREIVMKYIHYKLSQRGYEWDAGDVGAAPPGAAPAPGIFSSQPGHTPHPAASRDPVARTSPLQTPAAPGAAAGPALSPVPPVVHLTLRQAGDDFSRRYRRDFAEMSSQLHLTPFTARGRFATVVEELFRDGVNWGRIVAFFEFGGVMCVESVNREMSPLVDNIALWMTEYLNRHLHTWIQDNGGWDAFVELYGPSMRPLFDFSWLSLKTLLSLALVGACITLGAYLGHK

NCI-H460 = experiment: Cytotoxicity against human H460 cells expressing high level of Bcl-2 after 72 hrs by ATP-LITE assay; type: functional, cell-based; settings: NCI-H460, 72 h; in short: as §1
Mus musculus [5] = experiment: Reduction of spleen weight in ip dosed human Bcl2 expressing B6 transgenic BALB/c mouse administered as single dose after 24 hrs; type: functional, organism-based
[6] = Cytotoxicity against human RS4:11 cells expressing high level of Bcl-2 and Bcl-xL after 72 hrs by annexin V-FITC and propidium iodide staining; type: functional, cell-based; settings: RS4-11, 72 h
[7] = Metabolic stability of the compound in rat plasma after 40 mins; type: ADME, cell-free; settings: read-out: Stability
[8] = Metabolic stability of the compound in rat microsomes after 40 mins; type: ADME, Microsome; settings: read-out: Stability
PC-3 = experiment: Cytotoxicity against human PC3 cells expressing high level of Bcl-xL after 72 hrs by ATP-LITE assay; type: functional, cell-based; settings: PC-3, 72 h; in short: as §1
Bcl-2-like protein 1 [9] = target: T2, Bcl-2-like protein 1; experiment: Binding affinity Bcl-xL at 200 uM by one-dimensional 1H nuclear magnetic resonance spectroscopy
[10] = Cytotoxicity against human BP3 cells expressing high level of Bfl-1 and Mcl-1 after 24 hrs by annexin V-FITC and propidium iodide staining; settings: BP3, 24 h
[11] = Cytotoxicity against human RS4:11 cells expressing high level of Bcl-2 and Bcl-xL after 24 hrs by annexin V-FITC and propidium iodide staining; settings: RS4-11, 24 h
Mus musculus [12] = experiment: Reduction of spleen weight in human Bcl2 expressing B6 transgenic BALB/c mouse at 60 umol/kg, ip administered as single dose after 24 hrs; type: functional; parameters: scale not given: the % may be the effect or the level left
Mus musculus [13] = experiment: Toxicity in human Bcl2 expressing B6 transgenic BALB/c mouse up to 120 umol/kg, ip administered as single dose after 24 hrs; type: organism-based; settings: in vivo
In short: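 B6 Bcl-2 transgenic Balb/c mice, age- and sex-matched, given one intraperitoneal dose (60 or 120 μmol/kg, also 30 μmol/kg) in ethanol:Cremophor EL:saline 10:10:80, 500 μL; survival and signs of toxicity observed over 24 h before sacrifice.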

Mus musculus [14] = experiment: Toxicity in human Bcl2 expressing B6 transgenic BALB/c mouse assessed as mortality at 60 umol/kg, ip administered as single dose after 24 hrs; type: organism-based; settings: in vivo
In short: (§2)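 Age- and sex-matched B6 Bcl2 transgenic mice (human BCL-2/IgH minigene on Balb/c background, no aggressive lymphoma yet) given a single i.p. injection of compound in 500 μL ethanol:Cremophor EL:saline 10:10:80. Controls received vehicle. Animals sacrificed at 24 h with Avertin; spleen removed and weighed.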

Mus musculus [15] = experiment: Toxicity in human Bcl2 expressing B6 transgenic BALB/c mouse assessed as mortality at 30 umol/kg, ip administered as single dose after 24 hrs; type: organism-based; settings: in vivo; in short: as §2
Mus musculus [16] = experiment: Reduction of spleen weight in human Bcl2 expressing B6 transgenic BALB/c mouse at 30 umol/kg, ip administered as single dose after 24 hrs; type: functional; parameters: scale not given: the % may be the effect or the level left
Mus musculus [17] = experiment: Toxicity in human PPC1 cells xenografted nude mouse assessed as mortality at 25 mg/kg, ip administered weekly 3 times; type: organism-based, PPC-1; parameters: dose 25 mg/kg, route intraperitoneal; settings: in vivo
In short: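 PPC-1 flank xenografts (5×10^6 cells s.c.) in female 6-week-old nude mice, size-matched at 200 mm³, 6 per group. Compound given i.p. three times in the first week in ethanol:Cremophor EL:saline 10:10:80 (500 μL); controls got saline. Survival and body weight monitored during week 1.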

Compound | IC50 (Bcl-2-related protein A1) | Ki (Bcl-2-related protein A1) | IC50 (Bcl-2-like protein 1 [1]) | Ki (Bcl-2-like protein 1 [1]) | EC50 [2] | IC50 [3] | Ki [3] | IC50 [4] | Ki [4] | EC50 (NCI-H460) | Activity (Mus musculus [5]) | remaining at 40 min [7] | remaining at 40 min [8] | EC50 (PC-3) | Activity (Bcl-2-like protein 1 [9]) | EC50 [10] | EC50 [11] | further results
CC1=C(C2=C(C)C(=O)c3c(cc(O)c(O)c3CCc3ccccc3)C2=O)C(=O)c2cc(O)c(O)c(CCc3ccccc3)c2C1=O | 9.72 µM | 6.47 µM | 1.79 µM | 1.2 µM | 0.85 µM | 1.29 µM | 0.87 µM | 2.57 µM | 1.73 µM | 1.04 µM | Dose-dependent effect | 81% | 89% | 1.4 µM | Active | 8.72 µM |  | EC50 [6]: 4.75 µM
CC1=C(C2=C(C)C(=O)c3c(cc(O)c(O)c3CCCc3ccccc3)C2=O)C(=O)c2cc(O)c(O)c(CCCc3ccccc3)c2C1=O | 5.27 µM | 3.53 µM | 1.44 µM | 0.96 µM | 1.53 µM | 0.67 µM | 0.45 µM | 2.17 µM | 1.45 µM | 0.92 µM | Dose-dependent effect | 87% | 88% | 1.3 µM | Active |  |  | EC50 [6]: 3.83 µM
CC1=C(C2=C(C)C(=O)c3c(cc(O)c(O)c3CCC(C)(C)c3ccccc3)C2=O)C(=O)c2cc(O)c(O)c(CCC(C)(C)c3ccccc3)c2C1=O |  |  |  |  | 2.16 µM |  |  |  |  | 1.62 µM | Dose-dependent effect |  |  | 2 µM | Active | 30 µM | 15 µM | 
CC1=C(C2=C(C)C(=O)c3c(cc(O)c(O)c3CC3CCCC3)C2=O)C(=O)c2cc(O)c(O)c(CC3CCCC3)c2C1=O |  |  | 2.99 µM | 2 µM | 2.32 µM | 3.08 µM | 2.07 µM | 2.27 µM | 1.53 µM | 0.7 µM | Dose-dependent effect |  |  | 5.5 µM | Active | 12.8 µM | 9.83 µM | 
CC1=C(C2=C(C)C(=O)c3c(cc(O)c(O)c3CC(C)C)C2=O)C(=O)c2cc(O)c(O)c(CC(C)C)c2C1=O |  | 0.93 µM |  | 0.37 µM |  |  | 0.31 µM |  | 0.17 µM |  | Dose-dependent effect | 98% | 69% |  | Active |  |  | Activity (Mus musculus [12]): >30%; Activity (Mus musculus [13]): Non-toxic
CC1=C(C2=C(C)C(=O)c3c(cc(O)c(O)c3C(=O)Cc3ccccc3)C2=O)C(=O)c2cc(O)c(O)c(C(=O)Cc3ccccc3)c2C1=O | 0.69 µM | 0.46 µM | 0.34 µM | 0.24 µM | > 30 µM | 0.35 µM | 0.23 µM | 0.22 µM | 0.15 µM | 7.38 µM | Dose-dependent effect |  |  | 5.44 µM | Active | 9.58 µM |  | EC50 [6]: > 30 µM
CC1=C(C2=C(C)C(=O)c3c(cc(O)c(O)c3CCCc3ccc(F)cc3)C2=O)C(=O)c2cc(O)c(O)c(CCCc3ccc(F)cc3)c2C1=O |  |  |  |  | 1.91 µM |  |  |  |  | 1.48 µM | Dose-dependent effect |  |  | 2.62 µM | Active | 14.6 µM | 11.2 µM | 
CCc1ccc(CCNC(=O)c2c(O)c(O)cc3c2C(=O)C(C)=C(C2=C(C)C(=O)c4c(cc(O)c(O)c4C(=O)NCCc4ccc(CC)cc4)C2=O)C3=O)cc1 | 1.25 µM | 0.87 µM | 0.24 µM | 0.16 µM |  | 0.32 µM | 0.21 µM | 0.21 µM | 0.14 µM |  | Dose-dependent effect |  |  |  | Active |  | > 30 µM | 
CC1=C(C2=C(C)C(=O)c3c(cc(O)c(O)c3Cc3ccc(Cl)cc3)C2=O)C(=O)c2cc(O)c(O)c(Cc3ccc(Cl)cc3)c2C1=O | 0.7 µM | 0.47 µM | 0.15 µM | 0.11 µM |  | 0.4 µM | 0.27 µM | 0.34 µM | 0.23 µM |  | Dose-dependent effect |  |  |  | Active |  |  | Activity (Mus musculus [14]): Toxic; Activity (Mus musculus [15]): Non-toxic; Activity (Mus musculus [16]): 76%
CC1=C(C2=C(C)C(=O)c3c(cc(O)c(O)c3CCC3CCCCC3)C2=O)C(=O)c2cc(O)c(O)c(CCC3CCCCC3)c2C1=O |  |  | 12.7 µM | 8.4 µM | 1.32 µM | 5.9 µM | 3.93 µM | 6.73 µM | 4.47 µM | 2.2 µM | Dose-dependent effect | 74% | 98% | 2.4 µM | Active | 15.6 µM | 15.7 µM | Activity (Mus musculus [13]): Non-toxic
CC1=C(C2=C(C)C(=O)c3c(cc(O)c(O)c3CCc3ccc(OC(F)(F)F)cc3)C2=O)C(=O)c2cc(O)c(O)c(CCc3ccc(OC(F)(F)F)cc3)c2C1=O |  |  |  |  | 2.38 µM |  |  |  |  | 1.44 µM | Dose-dependent effect |  |  | 8.99 µM | Active | 16.1 µM | 7.32 µM | 
CC1=C(C2=C(C)C(=O)c3c(cc(O)c(O)c3C(=O)NCC(C)c3ccccc3)C2=O)C(=O)c2cc(O)c(O)c(C(=O)NCC(C)c3ccccc3)c2C1=O (stereo not drawn) | 0.71 µM | 0.47 µM | 0.32 µM | 0.21 µM | > 30 µM | 0.47 µM | 0.31 µM | 0.23 µM | 0.15 µM |  | Dose-dependent effect | 91% | 71% |  | Active |  | > 30 µM | Activity (Mus musculus [14]): Toxic; Activity (Mus musculus [15]): Non-toxic
Cc1cc2c(C(C)C)c(O)c(O)c(C=O)c2c(O)c1-c1c(C)cc2c(C(C)C)c(O)c(O)c(C=O)c2c1O [GOSSYPOL] |  |  |  |  |  |  |  |  |  |  |  |  |  |  |  |  |  | Activity (Mus musculus [17]): Toxic
CC1=C(C2=C(C)C(=O)c3c(cc(O)c(O)c3Cc3ccc(-c4ccccc4)cc3)C2=O)C(=O)c2cc(O)c(O)c(Cc3ccc(-c4ccccc4)cc3)c2C1=O |  |  |  |  | 10.3 µM |  |  |  |  | 0.98 µM | Dose-dependent effect |  |  | 2.97 µM | Active | 0.81 µM | 1.74 µM | 
CC1=C(C2=C(C)C(=O)c3c(cc(O)c(O)c3C(=O)NCc3cccc(C)c3)C2=O)C(=O)c2cc(O)c(O)c(C(=O)NCc3cccc(C)c3)c2C1=O |  |  |  |  | > 30 µM |  |  |  |  | 6.16 µM | Dose-dependent effect |  |  | 5.44 µM | Active | 21.6 µM | > 30 µM | 
